Measured values taken from ChEMBL document CHEMBL2034888, “Synthesis, anticonvulsant activity, and neuropathic pain-attenuating activity of N-benzyl 2-amino-2-(hetero)aromatic acetamides” (Bioorg Med Chem, 2012).

Legend:
[1] = system: Mus musculus; assay: Anticonvulsant activity in ip dosed albino CF-1 mouse assessed as protection against maximal electroshock-induced seizure; type: functional; conditions: albino CF-1, ip
[2] = Neurotoxicity in ip dosed albino CF-1 mouse by rotorod test; type: toxicity, organism-based; conditions: in vivo
[3] = system: Mus musculus; assay: Anticonvulsant activity in ip dosed NMRI mouse assessed as protection against maximal electroshock-induced seizure after 30 mins postdose; type: functional; conditions: 0.5 h; for minimal effective dose: read-out: MED
Procedure, shortened: (§1)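 Adult male NMRI mice given compound intraperitoneally; maximal electroshock seizure test run 30 min after dosing. Where a dose–response was run, ED50 in mg/kg was derived. Otherwise a minimal active dose was reported, or the percentage of mice protected at a single dose.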

[4] = system: Mus musculus; assay: Anticonvulsant activity in ip dosed NMRI mouse assessed as protection against 6 Hz psychomotor seizure after 30 mins; type: functional; conditions: 0.5 h
Procedure, shortened: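 Adult male NMRI mice dosed ip. Psychomotor seizures were induced by 6 Hz stimulation at 44 mA, 30 min after administration. ED50 in mg/kg was derived where determinable, otherwise a minimal active dose was reported.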

[5] = system: Mus musculus; assay: Antinociceptive activity in NMRI mouse neuropathic pain model assessed as protection against formalin-induced nociceptive behaviour at 90 mg/kg, ip after 30 mins; type: functional; conditions: route intraperitoneal
Procedure, shortened: (§2)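 Formalin test in adult male NMRI mice used as a prescreen for pain attenuation, 30 min after ip administration. ED50 in mg/kg was derived where possible. Otherwise the percent protected after a single stated dose was reported.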

[6] = system: Mus musculus; assay: Toxicity in ip dosed NMRI mouse assessed as tremors at 90 mg/kg, ip after 30 mins; type: organism-based; parameters: dose 90 mg/kg, route intraperitoneal; conditions: in vivo, 0.5 h
Procedure, shortened: (§3)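 Adult male NMRI mice were dosed ip. Whole-animal pharmacological observation was made at the stated mg/kg dose, recording tremors, convulsions, writhing, impaired gait or mortality. Timing was 30 min post-dose.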

[7] = system: Mus musculus; assay: Antinociceptive activity in ip dosed NMRI mouse neuropathic pain model assessed as protection against formalin-induced nociceptive behaviour after 30 mins; type: functional; conditions: 0.5 h; procedure, shortened: as §2
[8] = Neurotoxicity in ip dosed NMRI mouse after 30 mins by rotorod test; type: toxicity, organism-based; conditions: in vivo
Procedure, shortened: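 Neurological impairment was scored by rotorod in adult male NMRI mice 30 min after ip dosing. TD50 in mg/kg was derived where possible, otherwise the maximal tolerated dose was given.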

[9] = system: Mus musculus; assay: Protective index, ratio of TD50 for NMRI mouse to ED50 for anticonvulsant activity in ip dosed NMRI mouse by maximal electroshock seizure test; type: functional
[10] = system: Mus musculus; assay: Protective index, ratio of TD50 for NMRI mouse to ED50 for antinociceptive activity in ip dosed NMRI mouse neuropathic pain model; type: functional
[11] = system: Mus musculus; assay: Toxicity in ip dosed NMRI mouse assessed as convulsions at 160 mg/kg, ip after 30 mins; type: organism-based; parameters: dose 160 mg/kg, route intraperitoneal; conditions: in vivo, 0.5 h; procedure, shortened: as §3
[12] = system: Mus musculus; assay: Toxicity in ip dosed NMRI mouse assessed as convulsions at 77 mg/kg, ip after 30 mins; type: organism-based; parameters: dose 77 mg/kg, route intraperitoneal; conditions: in vivo, 0.5 h; procedure, shortened: as §3
[13] = system: Mus musculus; assay: Toxicity in ip dosed NMRI mouse assessed as mortality at 140 mg/kg, ip after 30 mins; type: organism-based; parameters: dose 140 mg/kg, route intraperitoneal; conditions: in vivo, 0.5 h
Procedure, shortened: (§4)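 Adult male NMRI mice dosed intraperitoneally. Whole-animal pharmacological observation at the listed mg/kg dose, with convulsions and mortality recorded as signs. This was done alongside MES, 6 Hz (44 mA) psychomotor seizure, formalin and rotorod testing, which were read 30 min after ip dosing.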

[14] = system: Mus musculus; assay: Antinociceptive activity in NMRI mouse neuropathic pain model assessed as protection against formalin-induced nociceptive behaviour at 24 mg/kg, ip after 30 mins; type: functional; conditions: route intraperitoneal; procedure, shortened: as §2
[15] = Ratio of drug level in brain to plasma in mouse; type: ADME, organism-based; conditions: brain and plasma, read-out: BPR
[16] = system: Mus musculus; assay: Toxicity in ip dosed NMRI mouse assessed as convulsions at 105 mg/kg, ip after 30 mins; type: organism-based; parameters: dose 105 mg/kg, route intraperitoneal; conditions: in vivo, 0.5 h; procedure, shortened: as §4
[17] = system: Mus musculus; assay: Toxicity in ip dosed NMRI mouse assessed as mortality at 105 mg/kg, ip after 30 mins; type: organism-based; parameters: dose 105 mg/kg, route intraperitoneal; conditions: in vivo, 0.5 h; procedure, shortened: as §4
[18] = system: Mus musculus; assay: Toxicity in ip dosed NMRI mouse assessed as tremors at 59 mg/kg, ip after 30 mins; type: organism-based; parameters: dose 59 mg/kg, route intraperitoneal; conditions: in vivo, 0.5 h; procedure, shortened: as §3
[19] = system: Mus musculus; assay: Toxicity in ip dosed NMRI mouse assessed as writhings at 59 mg/kg, ip after 30 mins; type: organism-based; parameters: dose 59 mg/kg, route intraperitoneal; conditions: in vivo, 0.5 h; procedure, shortened: as §3
[20] = system: Mus musculus; assay: Toxicity in ip dosed NMRI mouse assessed as convulsions at 110 mg/kg, ip after 30 mins; type: organism-based; parameters: dose 110 mg/kg, route intraperitoneal; conditions: in vivo, 0.5 h; procedure, shortened: as §4
[21] = system: Mus musculus; assay: Toxicity in ip dosed NMRI mouse assessed as mortality at 110 mg/kg, ip after 30 mins; type: organism-based; parameters: dose 110 mg/kg, route intraperitoneal; conditions: in vivo, 0.5 h; procedure, shortened: as §4
[22] = system: Mus musculus; assay: Antinociceptive activity in NMRI mouse neuropathic pain model assessed as protection against formalin-induced nociceptive behaviour at 110 mg/kg, ip after 30 mins; type: functional; conditions: route intraperitoneal; procedure, shortened: as §2
[23] = system: Mus musculus; assay: Toxicity in ip dosed NMRI mouse assessed as writhings at 130 mg/kg, ip after 30 mins; type: organism-based; parameters: dose 130 mg/kg, route intraperitoneal; conditions: in vivo, 0.5 h; procedure, shortened: as §3
[24] = system: Mus musculus; assay: Toxicity in ip dosed NMRI mouse assessed as convulsions at 130 mg/kg, ip after 30 mins; type: organism-based; parameters: dose 130 mg/kg, route intraperitoneal; conditions: in vivo, 0.5 h; procedure, shortened: as §3
[25] = system: Mus musculus; assay: Anticonvulsant activity in NMRI mouse assessed as protection against maximal electroshock-induced seizure at 140 mg/kg, ip after 30 mins; type: functional; conditions: route intraperitoneal; procedure, shortened: as §1
[26] = system: Mus musculus; assay: Toxicity in ip dosed NMRI mouse assessed as impaired gait at 100 mg/kg, ip after 30 mins; type: organism-based; parameters: dose 100 mg/kg, route intraperitoneal; conditions: in vivo, 0.5 h; procedure, shortened: as §3
[27] = system: Mus musculus; assay: Toxicity in ip dosed NMRI mouse assessed as tremors at 100 mg/kg, ip after 30 mins; type: organism-based; parameters: dose 100 mg/kg, route intraperitoneal; conditions: in vivo, 0.5 h; procedure, shortened: as §3
[28] = system: Mus musculus; assay: Anticonvulsant activity in ip dosed albino CF-1 mouse assessed as protection against maximal electroshock-induced seizure after 0.5 hrs; type: functional; conditions: albino CF-1, ip
[29] = Neurotoxicity in ip dosed albino CF-1 mouse by horizontal screen test; type: toxicity, organism-based; conditions: in vivo
[30] = Neurotoxicity in ip dosed albino CF-1 mouse after 30 mins by rotorod test; type: toxicity, organism-based; conditions: in vivo

CC(=O)NC(C(=O)NCc1ccccc1)c1cc2ccccc2o1 (racemic)
ED50 [1]: 100 mg/kg | TD50 [2]: 100 mg/kg

CC(=O)NC(C(=O)NCc1ccccc1)c1ccc2ccccc2c1 (racemic)
ED50 [1]: > 300 mg/kg | TD50 [2]: > 300 mg/kg

NC(C(=O)NCc1ccccc1)c1cc2ccccc2o1 (racemic)
ED50 [3]: 90 mg/kg | ED50 [4]: > 120 mg/kg | Activity [5]: 31% | Activity [6]: Toxic

NC(C(=O)NCc1ccccc1)c1cccs1 (racemic)
minimal effective dose [3]: 68 mg/kg | ED50 [4]: > 91 mg/kg | ED50 [7]: 48 mg/kg | MTD at 0.5 h [8]: 51 mg/kg | Ratio TD50/ED50 [9]: <0.8 | Ratio TD50/ED50 [10]: <1.1 | Activity [11]: Toxic

NC(C(=O)NCc1ccccc1)c1nccs1 (racemic)
ED50 [3]: 67 mg/kg | ED50 [4]: > 140 mg/kg | ED50 [7]: 45 mg/kg | MTD at 0.5 h [8]: 140 mg/kg | Ratio TD50/ED50 [9]: <2.1 | Ratio TD50/ED50 [10]: <3.1

NC(C(=O)NCc1ccccc1)c1cc2ccccc2s1 (racemic)
ED50 [3]: 120 mg/kg | ED50 [4]: > 170 mg/kg | ED50 [7]: 66 mg/kg

NC(C(=O)NCc1ccccc1)c1ccccc1 (racemic)
ED50 [3]: > 30 mg/kg | ED50 [4]: > 43 mg/kg | TD50 at 0.5 h [8]: 51 mg/kg | Activity [12]: Toxic | Activity [13]: Toxic | Ratio TD50/ED50 [9]: >1.7 | Ratio TD50/ED50 [10]: >1.2 | Activity [14]: 37%

NC(C(=O)NCc1ccccc1)c1ccccn1 (racemic)
minimal effective dose [3]: 100 mg/kg | ED50 [4]: > 100 mg/kg | ED50 [7]: 33 mg/kg | MTD at 0.5 h [8]: 180 mg/kg | Kp [15]: 2.7

NC(C(=O)NCc1ccccc1)c1cccnc1 (racemic)
minimal effective dose [3]: 120 mg/kg | ED50 [4]: > 210 mg/kg | ED50 [7]: 74 mg/kg

NC(C(=O)NCc1ccccc1)c1ccncc1 (racemic)
minimal effective dose [3]: 210 mg/kg | ED50 [4]: > 120 mg/kg | ED50 [7]: 67 mg/kg

NC(C(=O)NCc1ccccc1)c1cnccn1 (racemic)
ED50 [3]: 85 mg/kg | minimal effective dose ([4]; read-out: MED): 28 mg/kg | ED50 [7]: > 160 mg/kg | TD50 at 0.5 h [8]: > 160 mg/kg | Ratio TD50/ED50 [9]: >1.9 | Ratio TD50/ED50 [10]: >1

NC(C(=O)NCc1ccccc1)c1cccc2ccccc12 (racemic)
ED50 [3]: > 69 mg/kg | ED50 [4]: > 59 mg/kg | ED50 [7]: > 33 mg/kg | Activity [16]: Toxic | Activity [17]: Toxic

NC(C(=O)NCc1ccccc1)c1nccc2ccccc12 (racemic)
ED50 [3]: > 52 mg/kg | ED50 [4]: > 93 mg/kg | ED50 [7]: 29 mg/kg

NC(C(=O)NCc1ccccc1)c1ccc2ccccc2c1 (racemic)
ED50 [3]: 45 mg/kg | ED50 [4]: > 110 mg/kg | ED50 [7]: < 110 mg/kg | TD50 at 0.5 h [8]: 110 mg/kg | Activity [18]: Toxic | Activity [19]: Toxic | Activity [20]: Toxic | Activity [21]: Toxic | Ratio TD50/ED50 [9]: <2.4 | Activity [22]: 100%

NC(C(=O)NCc1ccccc1)c1ccc2ccccc2n1 (racemic)
ED50 [3]: > 41 mg/kg | ED50 [4]: > 130 mg/kg | ED50 [7]: 54 mg/kg | Activity [23]: Toxic | Activity [24]: Toxic

NC(C(=O)NCc1ccccc1)c1cnc2ccccc2n1 (racemic)
ED50 [3]: > 120 mg/kg | ED50 [4]: > 120 mg/kg | ED50 [7]: 42 mg/kg

NC(C(=O)NCc1ccccc1)c1ccco1 (racemic)
ED50 [3]: 85 mg/kg | ED50 [4]: > 150 mg/kg | ED50 [7]: 29 mg/kg | TD50 at 0.5 h [8]: > 150 mg/kg | Ratio TD50/ED50 [9]: >1.8 | Ratio TD50/ED50 [10]: >5.1

Cc1ccc(C(N)C(=O)NCc2ccccc2)o1 (racemic)
minimal effective dose [3]: 100 mg/kg | ED50 [4]: > 140 mg/kg | ED50 [7]: > 78 mg/kg | Activity [25]: 100% | Activity [26]: Toxic | Activity [27]: Toxic

CC(=O)NC(C(=O)NCc1ccccc1)c1cccs1 (racemic)
ED50 [28]: 45 mg/kg | TD50 [2]: 30 mg/kg

CC(=O)NC(C(=O)NCc1ccccc1)c1cc2ccccc2s1 (racemic)
ED50 [1]: 100 mg/kg | TD50 [2]: 100 mg/kg

CC(=O)NC(C(=O)NCc1ccccc1)c1ccccc1 (racemic)
ED50 [28]: 32 mg/kg | TD50 [29]: > 40 mg/kg

CC(=O)NC(C(=O)NCc1ccccc1)c1ccco1 (racemic)
ED50 [28]: 10 mg/kg | TD50 at 0.5 h [30]: 40 mg/kg

CC(=O)NC(C(=O)NCc1ccccc1)c1ccccn1 (racemic)
ED50 [28]: 11 mg/kg | TD50 [2]: 25 mg/kg

CC(=O)NC(C(=O)NCc1ccccc1)c1cnccn1 (racemic)
ED50 [28]: 15 mg/kg | TD50 at 0.5 h [30]: 58 mg/kg

CC(=O)NC(C(=O)NCc1ccccc1)c1nccs1 (racemic)
ED50 [28]: 12 mg/kg | TD50 at 0.5 h [30]: 69 mg/kg

CC(=O)NC(C(=O)NCc1ccccc1)c1ccc(C)o1 (racemic)
ED50 [28]: 19 mg/kg | TD50 at 0.5 h [30]: 75 mg/kg

COC[C@@H](NC(C)=O)C(=O)NCc1ccccc1 [LACOSAMIDE]
ED50 [3]: 3.3 mg/kg | ED50 [4]: 10 mg/kg | ED50 [7]: 15 mg/kg | Ratio TD50/ED50 [9]: 5.8 | Ratio TD50/ED50 [10]: 1.3

CCC1(c2ccccc2)C(=O)NC(=O)NC1=O [PHENOBARBITAL]
ED50 [3]: 22 mg/kg

CCCC(CCC)C(=O)[O-].[Na+] [VALPROATE SODIUM]
ED50 [3]: 270 mg/kg
